Data set [1] addresses T1, Toll-like receptor 7 (Homo sapiens) (UniProt Q9NYK1).
T1 sequence (whole entry): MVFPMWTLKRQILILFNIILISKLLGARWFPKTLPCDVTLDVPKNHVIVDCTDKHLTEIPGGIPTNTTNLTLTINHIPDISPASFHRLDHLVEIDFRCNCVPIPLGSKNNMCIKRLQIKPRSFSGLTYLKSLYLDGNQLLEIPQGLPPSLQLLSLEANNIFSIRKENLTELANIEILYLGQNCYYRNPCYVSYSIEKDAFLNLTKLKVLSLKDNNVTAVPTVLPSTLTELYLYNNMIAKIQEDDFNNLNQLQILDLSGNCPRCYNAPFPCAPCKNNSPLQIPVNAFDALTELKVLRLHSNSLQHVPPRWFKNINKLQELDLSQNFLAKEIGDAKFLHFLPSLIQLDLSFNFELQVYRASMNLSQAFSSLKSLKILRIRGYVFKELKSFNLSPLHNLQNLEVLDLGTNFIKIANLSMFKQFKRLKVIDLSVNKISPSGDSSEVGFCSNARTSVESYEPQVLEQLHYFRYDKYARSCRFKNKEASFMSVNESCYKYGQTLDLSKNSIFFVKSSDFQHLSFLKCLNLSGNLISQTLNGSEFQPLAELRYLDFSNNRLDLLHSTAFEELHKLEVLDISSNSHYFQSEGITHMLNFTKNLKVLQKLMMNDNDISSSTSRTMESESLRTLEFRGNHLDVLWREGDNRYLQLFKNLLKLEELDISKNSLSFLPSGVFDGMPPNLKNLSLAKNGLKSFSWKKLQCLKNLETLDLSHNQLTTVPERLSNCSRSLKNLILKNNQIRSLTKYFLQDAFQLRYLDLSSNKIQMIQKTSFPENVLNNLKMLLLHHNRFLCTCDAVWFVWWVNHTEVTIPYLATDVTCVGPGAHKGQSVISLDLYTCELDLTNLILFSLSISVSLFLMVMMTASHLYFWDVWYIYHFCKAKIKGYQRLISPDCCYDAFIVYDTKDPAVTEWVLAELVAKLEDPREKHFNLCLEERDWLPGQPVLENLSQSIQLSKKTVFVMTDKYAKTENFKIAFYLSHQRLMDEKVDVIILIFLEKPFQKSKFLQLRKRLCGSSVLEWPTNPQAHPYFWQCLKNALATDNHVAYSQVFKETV
The data set is described as follows: Activation of human TLR7 expressed in HEK293XL assessed as fold induction of NF-kappaB activity at 50 ug/ml after 18 hrs by reporter gene assay relative to control. The gist of the method:
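HEK293 cells stably expressing human TLR7 or TLR8, transiently transfected with SEAP reporter plasmid; medium replaced, SIMRA compounds added, 18 h incubation. Supernatant SEAP measured by QuantiBlue; expressed as fold increase in NF-κB activity over PBS control. Tabulated data at 50 μg/mL, representative of three independent experiments.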

Data set [2] is described as follows: Metabolic stability in human serum assessed as full length product remaining after 10 mins by HPLC. Type of data set: ADME, cell-free. As to conditions: read-out: Stability. The gist of the method: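 About 0.5 A260 units compound in 1% human serum in PBS, 37 °C; aliquot taken at 10 min, analysed by anion-exchange HPLC for percent intact full-length product.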

The target in data set [3] is Toll-like receptor 3 (Homo sapiens) (UniProt O15455). Kind of data set: Activation of human TLR3 expressed in HEK293 assessed as induction of NF-kappaB activity reporter gene assay. Type of data set: cell-based.
The next data set is filed under the species Homo sapiens. Kind of data set: Ratio of human TLR7 activity to human TLR8 activity. The gist of the method:
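TLR7/TLR8 ratio computed from fold NF-κB (SEAP reporter) activation in HEK293 cells stably expressing human TLR7 versus TLR8, compounds at 50 μg/mL, 18 h exposure; representative of three independent experiments.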

Molecules are shown by their SMILES. The source made the active and inactive calls. The rule behind the calls is not given here.

Chain of Toll-like receptor 3 (Homo sapiens) (O15455 whole entry): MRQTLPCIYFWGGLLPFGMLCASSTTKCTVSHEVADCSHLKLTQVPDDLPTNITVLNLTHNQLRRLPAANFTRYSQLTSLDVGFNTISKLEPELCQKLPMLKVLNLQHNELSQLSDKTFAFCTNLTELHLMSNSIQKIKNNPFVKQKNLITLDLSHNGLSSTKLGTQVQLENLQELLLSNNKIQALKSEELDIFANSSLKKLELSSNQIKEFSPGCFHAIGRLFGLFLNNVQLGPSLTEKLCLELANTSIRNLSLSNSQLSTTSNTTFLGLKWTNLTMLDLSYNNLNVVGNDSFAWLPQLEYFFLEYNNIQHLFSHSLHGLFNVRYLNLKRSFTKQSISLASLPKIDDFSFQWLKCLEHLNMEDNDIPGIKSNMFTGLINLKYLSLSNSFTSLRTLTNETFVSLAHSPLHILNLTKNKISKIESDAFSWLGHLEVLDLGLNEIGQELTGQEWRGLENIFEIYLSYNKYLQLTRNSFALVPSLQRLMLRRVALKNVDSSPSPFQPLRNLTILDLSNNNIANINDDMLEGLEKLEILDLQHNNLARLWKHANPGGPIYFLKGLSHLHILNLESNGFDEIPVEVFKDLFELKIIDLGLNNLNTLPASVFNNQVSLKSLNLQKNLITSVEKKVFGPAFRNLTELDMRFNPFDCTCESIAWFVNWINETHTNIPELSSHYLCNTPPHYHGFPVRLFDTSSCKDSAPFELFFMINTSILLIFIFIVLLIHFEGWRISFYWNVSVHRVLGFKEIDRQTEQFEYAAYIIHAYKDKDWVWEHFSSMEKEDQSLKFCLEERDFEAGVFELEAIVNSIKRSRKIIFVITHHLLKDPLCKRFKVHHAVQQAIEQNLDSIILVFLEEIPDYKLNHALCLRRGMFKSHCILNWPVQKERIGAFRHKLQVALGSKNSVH

Consider `Nc1ccn([C@@H]2O[C@H](COP(=O)(S)O[C@H]3[C@@H](O)[C@H](n4cnc5c(N)ncnc54)O[C@@H]3CO)[C@@H](OP(=O)(S)OC[C@H]3O[C@@H](n4ccc(=O)[nH]c4=O)[C@H](O)[C@@H]3OP(=O)(S)OC[C@H]3O[C@@H](n4ccc5c(=O)[nH]c(N)nc54)[C@H](O)[C@@H]3OP(=O)(S)OC[C@H]3O[C@@H](n4cnc5c(N)ncnc54)[C@H](O)[C@@H]3OP(=O)(S)OC[C@H]3O[C@@H](n4ccc5c(=O)[nH]c(N)nc54)[C@H](O)[C@@H]3OP(=O)(S)OC[C@H]3O[C@@H](n4cnc5c(N)ncnc54)[C@H](O)[C@@H]3OP(=O)(S)OC[C@H]3O[C@@H](n4ccc5c(=O)[nH]c(N)nc54)[C@H](O)[C@@H]3OP(=O)(S)OC[C@H]3O[C@@H](n4ccc(N)nc4=O)[C@H](O)[C@@H]3OP(=O)(S)OC[C@H]3O[C@@H](n4ccc(=O)[nH]c4=O)[C@H](O)[C@@H]3OP(=O)(S)OC[C@H]3O[C@@H](n4ccc(=O)[nH]c4=O)[C@H](O)[C@@H]3OP(=O)(S)OCC(O)COP(=O)(S)O[C@H]3[C@@H](O)[C@H](n4ccc(=O)[nH]c4=O)O[C@@H]3COP(=O)(S)O[C@H]3[C@@H](O)[C@H](n4ccc(=O)[nH]c4=O)O[C@@H]3COP(=O)(S)O[C@H]3[C@@H](O)[C@H](n4ccc(N)nc4=O)O[C@@H]3COP(=O)(S)O[C@H]3[C@@H](O)[C@H](n4ccc5c(=O)[nH]c(N)nc54)O[C@@H]3COP(=O)(S)O[C@H]3[C@@H](O)[C@H](n4cnc5c(N)ncnc54)O[C@@H]3COP(=O)(S)O[C@H]3[C@@H](O)[C@H](n4ccc5c(=O)[nH]c(N)nc54)O[C@@H]3COP(=O)(S)O[C@H]3[C@@H](O)[C@H](n4cnc5c(N)nc(N)nc54)O[C@@H]3COP(=O)(S)O[C@H]3[C@@H](O)[C@H](n4ccc5c(=O)[nH]c(N)nc54)O[C@@H]3COP(=O)(S)O[C@H]3[C@@H](O)[C@H](n4ccc(=O)[nH]c4=O)O[C@@H]3COP(=O)(S)O[C@H]3[C@@H](O)[C@H](n4ccc(N)nc4=O)O[C@@H]3COP(=O)(S)O[C@H]3[C@@H](O)[C@H](n4cnc5c(N)ncnc54)O[C@@H]3CO)[C@H]2O)c(=O)n1` (some centres not stated), for which the fold change (FC) in data set [1] is 16.8. Moreover, the remaining at 10 min in data set [2] amounted to 79%. Besides, the result in data set [3] was inactive. The Ratio in the data set filed under Homo sapiens is 7.

Regarding `Nc1ccn([C@@H]2O[C@H](COP(=O)(S)O[C@H]3[C@@H](O)[C@H](n4cnc5c(N)ncnc54)O[C@@H]3COP(=O)(S)O[C@H]3[C@@H](O)[C@H](n4ccc5c(=O)[nH]c(N)nc54)O[C@@H]3COP(=O)(S)O[C@H]3[C@@H](O)[C@H](n4ccc(=O)[nH]c4=O)O[C@@H]3COP(=O)(S)O[C@H]3[C@@H](O)[C@H](n4ccc(=O)[nH]c4=O)O[C@@H]3COP(=O)(S)O[C@H]3[C@@H](O)[C@H](n4cnc5c(N)ncnc54)O[C@@H]3COP(=O)(S)O[C@H]3[C@@H](O)[C@H](n4cnc5c(N)ncnc54)O[C@@H]3CO)[C@@H](OP(=O)(S)OC[C@H]3O[C@@H](n4ccc5c(=O)[nH]c(N)nc54)[C@H](O)[C@@H]3OP(=O)(S)OC[C@H]3O[C@@H](n4ccc(N)nc4=O)[C@H](O)[C@@H]3OP(=O)(S)OC[C@H]3O[C@@H](n4ccc(=O)[nH]c4=O)[C@H](O)[C@@H]3OP(=O)(S)OC[C@H]3O[C@@H](n4ccc5c(=O)[nH]c(N)nc54)[C@H](O)[C@@H]3OP(=O)(S)OCC(O)COP(=O)(S)O[C@H]3[C@@H](O)[C@H](n4ccc5c(=O)[nH]c(N)nc54)O[C@@H]3COP(=O)(S)O[C@H]3[C@@H](O)[C@H](n4ccc(=O)[nH]c4=O)O[C@@H]3COP(=O)(S)O[C@H]3[C@@H](O)[C@H](n4ccc(N)nc4=O)O[C@@H]3COP(=O)(S)O[C@H]3[C@@H](O)[C@H](n4ccc5c(=O)[nH]c(N)nc54)O[C@@H]3COP(=O)(S)O[C@H]3[C@@H](O)[C@H](n4ccc(N)nc4=O)O[C@@H]3COP(=O)(S)O[C@H]3[C@@H](O)[C@H](n4cnc5c(N)ncnc54)O[C@@H]3COP(=O)(S)O[C@H]3[C@@H](O)[C@H](n4ccc5c(=O)[nH]c(N)nc54)O[C@@H]3COP(=O)(S)O[C@H]3[C@@H](O)[C@H](n4ccc(=O)[nH]c4=O)O[C@@H]3COP(=O)(S)O[C@H]3[C@@H](O)[C@H](n4ccc(=O)[nH]c4=O)O[C@@H]3COP(=O)(S)O[C@H]3[C@@H](O)[C@H](n4cnc5c(N)ncnc54)O[C@@H]3COP(=O)(S)O[C@H]3[C@@H](O)[C@H](n4cnc5c(N)ncnc54)O[C@@H]3CO)[C@H]2O)c(=O)n1` (some centres not stated), the fold change (FC) in data set [1] came to 22.9. Also, in data set [2], the remaining at 10 min worked out at 82%. Further, the outcome in data set [3] was inactive. The Ratio in the data set listed under Homo sapiens is 114.

Turning to `Nc1ccn([C@@H]2O[C@H](COP(=O)(S)O[C@H]3[C@@H](O)[C@H](n4cnc5c(N)ncnc54)O[C@@H]3COP(=O)(S)O[C@H]3[C@@H](O)[C@H](n4ccc5c(=O)[nH]c(N)nc54)O[C@@H]3COP(=O)(S)O[C@H]3[C@@H](O)[C@H](n4ccc(=O)[nH]c4=O)O[C@@H]3CO)[C@@H](OP(=O)(S)OC[C@H]3O[C@@H](n4ccc5c(=O)[nH]c(N)nc54)[C@H](O)[C@@H]3OP(=O)(S)OC[C@H]3O[C@@H](n4cnc5c(N)ncnc54)[C@H](O)[C@@H]3OC[C@H]3O[C@@H](n4ccc(=O)[nH]c4=O)[C@H](O)[C@@H]3OP(=O)(S)ON[C@H]3O[C@@H](n4ccc5c(=O)[nH]c(N)nc54)[C@H](O)[C@@H]3OP(=O)(S)OC[C@H]3O[C@@H](n4cnc5c(N)ncnc54)[C@H](O)[C@@H]3OP(=O)(S)OC[C@H]3O[C@@H](n4ccc(=O)[nH]c4=O)[C@H](O)[C@@H]3OP(=O)(S)OC[C@H]3O[C@@H](n4ccc(=O)[nH]c4=O)[C@H](O)[C@@H]3OP(=O)(S)OCC(O)COP(=O)(S)O[C@H]3[C@@H](O)[C@H](n4ccc(=O)[nH]c4=O)O[C@@H]3COP(=O)(S)O[C@H]3[C@@H](O)[C@H](n4ccc(=O)[nH]c4=O)O[C@@H]3COP(=O)(S)O[C@H]3[C@@H](O)[C@H](n4cnc5c(N)ncnc54)O[C@@H]3COP(=O)(S)O[C@H]3[C@@H](O)[C@H](n4ccc5c(=O)[nH]c(N)nc54)O[C@@H]3NOP(=O)(S)O[C@H]3[C@@H](O)[C@H](n4ccc(=O)[nH]c4=O)O[C@@H]3CO[C@H]3[C@@H](O)[C@H](n4cnc5c(N)ncnc54)O[C@@H]3COP(=O)(S)O[C@H]3[C@@H](O)[C@H](n4ccc5c(=O)[nH]c(N)nc54)O[C@@H]3COP(=O)(S)O[C@H]3[C@@H](O)[C@H](n4ccc(N)nc4=O)O[C@@H]3COP(=O)(S)O[C@H]3[C@@H](O)[C@H](n4cnc5c(N)ncnc54)O[C@@H]3COP(=O)(S)O[C@H]3[C@@H](O)[C@H](n4ccc5c(=O)[nH]c(N)nc54)O[C@@H]3COP(=O)(S)O[C@H]3[C@@H](O)[C@H](n4ccc(=O)[nH]c4=O)O[C@@H]3CO)[C@H]2O)c(=O)n1` (some centres not stated), the fold change (FC) in data set [1] was 18.4. For the same compound, the remaining at 10 min in data set [2] was found to be 86%. In addition, the result in data set [3] was inactive. Besides, in the data set listed under Homo sapiens, the Ratio came to 4.

The values above are taken from ChEMBL document CHEMBL1154352, “Toll-like receptor 7 selective synthetic oligoribonucleotide agonists: synthesis and structure-activity relationship studies” (J Med Chem, 2009).
